Measurements taken from PMC2139869 (The Journal of Cell Biology, 1997).
“Also recorded” adds a separate entry of the source.

Tested on: sperm–egg plasma membrane adhesion and fusion (zona-free eggs, acrosome-reacted sperm)
Assay: In vitro sperm–egg adhesion and fusion assay with active site peptides
Format: cell-based, mouse
Conditions: peptide 500 μM, Fig. 2, FI and FR taken together
Procedure, shortened: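 Mice superovulated with 10 IU PMSG and 5 IU hCG 48 h apart. Metaphase II eggs collected ~12 h post-hCG, cumulus removed with hyaluronidase, zonae with chymotrypsin, then DAPI-preloaded. Peptide added 30 min before capacitated, acrosome-reacted sperm (2–4 × 10^4/ml final) and present throughout. Coincubated 30 min, 37 °C, 5% CO2, Whittingham's/3% BSA. Scored sperm bound/egg, FI and FR; 43–82 eggs per peptide.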

## SVDECDLL [ADAM 5 peptide]
  inhibition of sperm–egg binding and fusion (stated jointly): essentially no inhibition; also recorded: did not inhibit
